For test [1], the target named is Gonadotropin-releasing hormone receptor (Homo sapiens, UniProt P30968, S118N). Put plainly: Displacement of [125I]-His5, D-Tyr6]GnRH from mutant GnRHR, GnRHR S118N. (In a radioligand displacement assay an active substance lowers the binding of a labelled ligand.)
Test [2] concerns the target Gonadotropin-releasing hormone receptor (Homo sapiens, UniProt P30968, Y284F). Nature of the test: Displacement of [125I]-His5, D-Tyr6]GnRH from mutant GnRHR, GnRHR Y284F.
For test [3], the target named is Gonadotropin-releasing hormone receptor (Homo sapiens, UniProt P30968, D293E). Put plainly: Displacement of [125I]-His5, D-Tyr6]GnRH from mutant GnRHR, GnRHR D293E. In short, it runs like this: (§1)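 Human GnRH-R (wild type or site-directed point mutant) was transiently expressed in COS-7 cells by electroporation, with cells cultured 36-48 h before membranes were prepared. Membranes (5-20 µg per point) were incubated 2 h at room temperature with 0.3 nM tracer and varying competitor in HEPES pH 7.5, 150 mM NaCl, 0.1% BSA, then filtered and counted.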
Chain of Gonadotropin-releasing hormone receptor (Homo sapiens, UniProt P30968, D293E) (P30968 whole entry D293E): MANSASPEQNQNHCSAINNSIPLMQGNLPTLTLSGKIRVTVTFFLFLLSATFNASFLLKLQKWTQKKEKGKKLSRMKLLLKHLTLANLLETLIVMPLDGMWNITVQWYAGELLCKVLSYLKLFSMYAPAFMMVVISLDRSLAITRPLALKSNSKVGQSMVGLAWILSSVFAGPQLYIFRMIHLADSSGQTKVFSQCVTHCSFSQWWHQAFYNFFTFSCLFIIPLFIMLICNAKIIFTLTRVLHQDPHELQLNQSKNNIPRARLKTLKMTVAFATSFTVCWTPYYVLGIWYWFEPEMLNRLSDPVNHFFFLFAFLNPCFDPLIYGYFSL

In test [4] the target is Gonadotropin-releasing hormone receptor (Homo sapiens, UniProt P30968, F272L). Nature of the test: Displacement of [125I]-His5, D-Tyr6]GnRH from mutant GnRHR, GnRHR F272L. In short, it runs like this: as §1
Chain of Gonadotropin-releasing hormone receptor (Homo sapiens, UniProt P30968, F272L) (P30968 whole entry F272L): as the sequence (P30968 whole entry D293E) above, with F272L, E293D counted along it
In test [5] the target is Gonadotropin-releasing hormone receptor (Homo sapiens, UniProt P30968, S124A). Put plainly: Displacement of [125I]-His5, D-Tyr6]GnRH from mutant GnRHR, GnRHR S124A.
Chain of Gonadotropin-releasing hormone receptor (Homo sapiens, UniProt P30968, S124A) (P30968 whole entry S124A): as the sequence (P30968 whole entry D293E) above, with S124A, E293D counted along it
In test [6] the target is Gonadotropin-releasing hormone receptor (Homo sapiens, UniProt P30968, L112A). Nature of the test: Displacement of [125I]-His5, D-Tyr6]GnRH from mutant GnRHR, GnRHR L112A. In short, it runs like this: as §1
Chain of Gonadotropin-releasing hormone receptor (Homo sapiens, UniProt P30968, L112A) (P30968 whole entry L112A): as the sequence (P30968 whole entry D293E) above, with L112A, E293D counted along it
Test [7] concerns the target Gonadotropin-releasing hormone receptor (Homo sapiens, UniProt P30968, E111K). Nature of the test: Displacement of [125I]-His5, D-Tyr6]GnRH from mutant GnRHR, GnRHR E111K. The procedure, abridged: as §1
Test [8] addresses Gonadotropin-releasing hormone receptor (Homo sapiens, UniProt P30968, H182A). Put plainly: Displacement of [125I]-His5, D-Tyr6]GnRH from mutant GnRHR, GnRHR H182A. In short, it runs like this:
as §1

The target of test [9] is Gonadotropin-releasing hormone receptor (Homo sapiens, UniProt P30968, D293A). Nature of the test: Displacement of [125I]-His5, D-Tyr6]GnRH from mutant GnRHR, GnRHR D293A. In short, it runs like this:
as §1

In test [10] the target is Gonadotropin-releasing hormone receptor (Homo sapiens, UniProt P30968, E111Q). Put plainly: Displacement of [125I]-His5, D-Tyr6]GnRH from mutant GnRHR, GnRHR E111Q. In short, it runs like this:
as §1

For test [11], the target named is Gonadotropin-releasing hormone receptor (Homo sapiens, UniProt P30968, S203P). Put plainly: Displacement of [125I]-His5, D-Tyr6]GnRH from mutant GnRHR, GnRHR S203P.
Chain of Gonadotropin-releasing hormone receptor (Homo sapiens, UniProt P30968, S203P) (P30968 whole entry S203P): as the sequence (P30968 whole entry D293E) above, with S203P, E293D counted along it

By IC50 is commonly meant the concentration needed to halve the response being measured. A high value points to weaker potency in that assay.

Molecules are shown by their SMILES.

Chain of Gonadotropin-releasing hormone receptor (Homo sapiens, UniProt P30968, S118N) (P30968 whole entry S118N): as the sequence (P30968 whole entry D293E) above, with S118N, E293D counted along it
Chain of Gonadotropin-releasing hormone receptor (Homo sapiens, UniProt P30968, E111Q) (P30968 whole entry E111Q): as the sequence (P30968 whole entry D293E) above, with E111Q, E293D counted along it
Chain of Gonadotropin-releasing hormone receptor (Homo sapiens, UniProt P30968, D293A) (P30968 whole entry D293A): as the sequence (P30968 whole entry D293E) above, with E293A counted along it
Chain of Gonadotropin-releasing hormone receptor (Homo sapiens, UniProt P30968, H182A) (P30968 whole entry H182A): as the sequence (P30968 whole entry D293E) above, with H182A, E293D counted along it
Chain of Gonadotropin-releasing hormone receptor (Homo sapiens, UniProt P30968, Y284F) (P30968 whole entry Y284F): as the sequence (P30968 whole entry D293E) above, with Y284F, E293D counted along it
Chain of Gonadotropin-releasing hormone receptor (Homo sapiens, UniProt P30968, E111K) (P30968 whole entry E111K): as the sequence (P30968 whole entry D293E) above, with E111K, E293D counted along it

As for `COc1c(C)cc(-c2[nH]c3ccc(C(C)(C)C(=O)N(CC(C)C)CC(C)C)cc3c2[C@H](C)CNCCc2ccccc2)cc1C`, the half-maximal inhibitory concentration (IC50) in [1] amounted to 63.7 nM; in [2], 28.8 nM; in [3] it was 27.2 nM; in test [4] it was 16.9 nM; in test [5] it was 21.3 nM; in test [6], 22.4 nM. Moreover, the IC50 in test [7] came to 13.6 nM; in test [8], 3.7 nM; in test [9], 24.5 nM; in [10], 11.5 nM; in test [11], 41.4 nM.

For the compound `CC(C)C[C@H](NC(=O)[C@@H](Cc1ccc(O)cc1)NC(=O)[C@H](Cc1c[nH]cn1)NC(=O)[C@H](CO)NC(=O)[C@H](Cc1c[nH]c2ccccc12)NC(=O)[C@H](Cc1c[nH]cn1)NC(=O)[C@@H]1CCC(=O)N1)C(=O)N[C@@H](CCCN=C(N)N)C(=O)N1CCC[C@H]1C(=O)NCC(N)=O`, the IC50 is 1.1 nM in test [1]; 2.8 nM in [2]; 6.1 nM in test [3]; 4.4 nM in test [4]; 3.9 nM in [5]; 2.5 nM in [6]. Also, the IC50 turned out to be 10.5 nM in [7]; 6.6 nM in test [8]; 5.7 nM in test [9]; 3.3 nM in [10]; 5.4 nM in test [11].

Source of the values: ChEMBL document CHEMBL1147748, “Overlapping, nonidentical binding sites of different classes of nonpeptide antagonists for the human gonadotropin-releasing hormone receptor” (J Med Chem, 2006).
